In paper PMC11225362 (iScience, 2024):
“And” between values parts separate entries of the source, which are not always exact repeats. Identical values can stand only once. “Also recorded” adds a separate entry of the source. Blank lines part the entries; values can stand above or below the molecule they belong to.

Tests used:
[1] = biological target: human constitutive 20S proteasome (Homo sapiens, UniProt P25787+P60900); assay: Fluorogenic small peptide assay with purified 20S proteasome; type: biochemical; details: for EC200 (concentration at which degradation rate is enhanced 2-fold, 200%): equimolar mixture of Suc-LLVY-AMC, Z-LLE-AMC, Boc-LRR-AMC, mean ± SD, n = 3
How it was run: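 Human constitutive 20S proteasome (0.5 nM) in 38 mM Tris, 100 mM NaCl, pH 7.8 was preincubated 20 min at 37°C with test compound (3.75–30 μM, or 9 points 0.16–30 μM) in DMSO (2% final). Suc-LLVY-, Z-LLE- and Boc-LRR-AMC were added at 6.67 μM final each. AMC release (380/460 nm) was read at 37°C for 1 h. Hydrolysis rate was expressed relative to vehicle, and EC200 was taken as the 2-fold-rate concentration.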

[2] = system: A53T α-synuclein in HEK-293T cells; assay: A53T α-synuclein levels in transfected HEK-293T cells; type: cell-based; details: for α-synuclein remaining: 0.75 μM, A53T α-synuclein; for A53T α-synuclein remaining: vs DMSO
[3] = system: ubiquitin in HEK-293T cells; assay: Ubiquitin levels in unmodified HEK-293T cells; type: cell-based; details: for levels of ubiquitin: 10 μM
How it was run: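 Untransfected HEK-293T cells were treated with 10 μM test compound, DMSO vehicle, or 100 nM bortezomib. Ubiquitin levels were visualized and quantified by immunoblotting relative to vehicle.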

purified 20S proteasome [4] = biological target: T1, purified 20S proteasome (Homo sapiens, UniProt P25787+P60900); assay: Purified α-synuclein digestion with 20S proteasome; type: biochemical; details: 10 nM 20S, 300 nM α-synuclein, 3.5 h, 37°C
How it was run: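 Purified human 20S proteasome (10 nM final) in 50 mM HEPES, 5 mM DTT, pH 7.2 was preincubated 45 min at 37°C with test compound in DMSO or DMSO alone. Purified α-synuclein (300 nM final) was added, and digestion ran 3.5 h at 37°C. GAPDH (0.5 μM) served as loading control. Samples were boiled 15 min in SDS buffer and immunoblotted with anti-α-synuclein (1:1333).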

purified 20S proteasome [5] = biological target: T1, purified 20S proteasome; assay: Purified p25α digestion with 20S proteasome; type: biochemical; details: 10 μM compound; 7.5 nM 20S, 500 nM p25α, 3 h
How it was run: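 20S proteasome (7.5 nM final) in 120 mM NaCl, 50 mM Tris, 0.1% β-mercaptoethanol, pH 7.2 was exposed to 10 μM test compound or DMSO for 30 min at 37°C. Purified p25α was pretreated with 100 μM DTE for 30 min at room temperature, then added at 500 nM final for 3 h. GAPDH (0.5 μM) was the loading control. Samples were boiled in SDS buffer and immunoblotted.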

p25α in HEK-293T cells = assay: p25α levels in transfected HEK-293T cells; type: cell-based; details: 10 μM, 16 h
How it was run: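 HEK-293T cells were transiently transfected with TPPP/p25α and A53T α-synuclein plasmids, and protein was expressed for 48 h. Cells were then treated 16 h with 10 μM test compound, DMSO, or 30 nM bortezomib as control. p25α was quantified by immunoblot in triplicate.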

p25α in PC12 cells = assay: p25α levels in PC12 cells; type: cell-based, rat; details: 10 μM
[6] = system: A53T α-synuclein in HEK-293T cells; assay: A53T α-synuclein levels in HEK-293T cells pre-treated with Bafilomycin A1; type: cell-based; details: 10 μM after 1 h pre-treatment with 500 nM Bafilomycin A1, HEK-293T
How it was run: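 HEK-293T cells transiently expressing A53T α-synuclein (48 h expression) were pretreated with 500 nM bafilomycin A1 and exposed to 10 μM test compound. α-Synuclein levels were then determined by SDS-PAGE immunoblotting with anti-α-synuclein (1:1333).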

[7] = system: proteasome activity in PC12 cells; type: cell-based, rat; details: 3 μM, 72 h; co-transfected PC12; untreated model 8%
How it was run: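 PC12 cells (RPMI 1640 with 5% FBS and 10% horse serum) were strained and plated at 2,500 cells/well in 384-well plates. Cells were co-transfected with 0.5 μg A53T α-synuclein and 0.1 μg p25α plasmids for 24 h. They were then treated with 3 μM test compound or DMSO (0.03% final) for 72 h. Proteasome Glo reagent was added and luminescence recorded.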

PC12 cells = type: cell-based, rat; details: 3 μM, 72 h; co-transfected PC12; untreated model 25%

Molecule: CC(C)C[C@H](NC(=O)[C@H](Cc1ccccc1)NC(=O)c1cnccn1)B(O)O [BTZ, Bortezomib, reference compound]
- increase of A53T α-synuclein levels ([2]; 30 nM, 16 h): 148% and 135%
- ubiquitin as compared to the vehicle ([3]; 100 nM): 298%

Molecule: O=C(CCn1c2ccccc2c2ccccc21)N(c1ccc(F)cc1)c1ccc(F)cc1 [Compound 1, 3-(9H-carbazol-9-yl)-N,N-bis(4-fluorophenyl)propanamide]
- EC200 (concentration at which degradation rate is enhanced 2-fold, 200%) [1]: 1.6 µM
- α-synuclein remaining (purified 20S proteasome [4]; 5 μM compound): 45%
- α-synuclein remaining (purified 20S proteasome [4]; 15 μM compound): 28%
- p25α remaining compared to DMSO treated samples (purified 20S proteasome [5]): 29%
- α-synuclein remaining [2]: 55%
- decrease of A53T α-synuclein ([2]; 1 μM, 16 h): 67%
- A53T α-synuclein remaining ([2]; 1 μM, 16 h): 64%
- A53T α-synuclein remaining ([2]; 15 μM, 16 h): 21%
- reduction of p25α (p25α in HEK-293T cells): 45%
- p25α remaining (p25α in PC12 cells): 40%
- A53T α-synuclein remaining [6]: 16%
- levels of ubiquitin [3]: didn’t impact the levels of ubiquitin significantly
- proteasome activity remaining [7]: 29%

Molecule: O=C(Cn1c2ccccc2c2ccccc21)N(c1ccc(F)cc1)c1ccc(F)cc1 [Compound 2, 2-(9H-carbazol-9-yl)-N,N-bis(4-fluorophenyl)acetamide]
- EC200 (concentration at which degradation rate is enhanced 2-fold, 200%) [1]: 3.8 µM

Molecule: O=C(CCn1c2ccccc2c2ccc(Cl)cc21)N(c1ccc(F)cc1)c1ccc(F)cc1 [Compound 3, 3-(2-chloro-9H-carbazol-9-yl)-N,N-bis(4-fluorophenyl)propanamide]
- EC200 (concentration at which degradation rate is enhanced 2-fold, 200%) [1]: 0.9 µM
- α-synuclein remaining (purified 20S proteasome [4]; 15 μM compound): 33%

Molecule: CN(C)CCC(=O)N(c1ccc(F)cc1)c1ccc(F)cc1 [Compound 19, 3-(dimethylamino)-N,N-bis(4-fluorophenyl)propanamide]
- p25α remaining compared to DMSO treated samples (purified 20S proteasome [5]): didn’t show significant impact on the rate of p25α degradation
- reduction of p25α (p25α in HEK-293T cells): didn’t impact the levels of p25α
- levels of ubiquitin [3]: didn’t impact the levels of ubiquitin significantly

Molecule: N,N-bis(4-fluorophenyl)-2-(2-methyl-9H-carbazol-9-yl)acetamide [Compound 4]
- EC200 (concentration at which degradation rate is enhanced 2-fold, 200%) [1]: 1.2 µM
- α-synuclein remaining (purified 20S proteasome [4]; 5 μM compound): 58%
- α-synuclein remaining (purified 20S proteasome [4]; 15 μM compound): 33%
- p25α remaining compared to DMSO treated samples (purified 20S proteasome [5]): 28%
- α-synuclein remaining [2]: 72%
- A53T α-synuclein remaining ([2]; 5 μM, 16 h): 30%
- A53T α-synuclein remaining ([2]; 10 μM, 16 h): 14%
- A53T α-synuclein remaining ([2]; 15 μM, 16 h): 11%
- reduction of p25α (p25α in HEK-293T cells): non-significant
- p25α remaining (p25α in PC12 cells): 67%
- A53T α-synuclein remaining [6]: 28%
- levels of ubiquitin [3]: didn’t impact the levels of ubiquitin significantly
- cell viability (PC12 cells): 75%
- proteasome activity remaining [7]: 34%

Second part, led by results:

- EC200 (concentration at which degradation rate is enhanced 2-fold, 200%) [1]: 9.0 µM
Molecule: 3-(2,3-dihydro-4H-benzo[b][1,4]oxazin-4-yl)-N,N-bis(4-fluorophenyl)propenamide [Compound 11]

- EC200 (concentration at which degradation rate is enhanced 2-fold, 200%) [1]: 3.8 µM
Molecule: O=C(CCn1c2ccccc2c2ccncc21)N(c1ccc(F)cc1)c1ccc(F)cc1 [Compound 5, N,N-bis(4-fluorophenyl)-3-(9H-pyrido[3,4-b]indol-9-yl)propanamide]

- EC200 (concentration at which degradation rate is enhanced 2-fold, 200%) [1]: 2.0 µM
Molecule: O=C(Cn1c2ccccc2c2ccncc21)N(c1ccc(F)cc1)c1ccc(F)cc1 [Compound 6, N,N-bis(4-fluorophenyl)-2-(9H-pyrido[3,4-b]indol-9-yl)acetamide]

- EC200 (concentration at which degradation rate is enhanced 2-fold, 200%) [1]: 7.5 µM
Molecule: O=C(CCn1ccc2ccccc21)N(c1ccc(F)cc1)c1ccc(F)cc1 [Compound 7, N,N-bis(4-fluorophenyl)-3-(1H-indol-1-yl)propanamide]

- EC200 (concentration at which degradation rate is enhanced 2-fold, 200%) [1]: 7.5 µM
Molecule: O=C(Cn1ccc2ccccc21)N(c1ccc(F)cc1)c1ccc(F)cc1 [Compound 8, N,N-bis(4-fluorophenyl)-2-(1H-indol-1-yl)acetamide]

- EC200 (concentration at which degradation rate is enhanced 2-fold, 200%) [1]: 1.6 µM
Molecule: O=C(Cn1ccc2ccc(Cl)cc21)N(c1ccc(F)cc1)c1ccc(F)cc1 [Compound 10, 2-(6-chloro-1H-indol-1-yl)-N,N-bis(4-fluorophenyl)acetamide]

- EC200 (concentration at which degradation rate is enhanced 2-fold, 200%) [1]: 8.0 µM
Molecule: O=C(CN1CCOc2ccccc21)N(c1ccc(F)cc1)c1ccc(F)cc1 [Compound 12, 2-(2,3-dihydro-4H-benzo[b][1,4]oxazin-4-yl)-N,N-bis(4-fluorophenyl)acetamide]

- EC200 (concentration at which degradation rate is enhanced 2-fold, 200%) [1]: 1.3 µM
Molecule: O=C(CCn1c(=O)oc2ccccc21)N(c1ccc(F)cc1)c1ccc(F)cc1 [Compound 13, N,N-bis(4-fluorophenyl)-3-(2-oxobenzo[d]oxazol-3(2H)-yl)propanamide]

- 20S proteasome activation (in words) ([1]; fluorogenic peptide assay): abrogated all 20S proteasome activity
Molecule: O=C(Cn1c(=O)oc2ccccc21)N(c1ccc(F)cc1)c1ccc(F)cc1 [Compound 14, N,N-bis(4-fluorophenyl)-2-(2-oxobenzo[d]oxazol-3(2H)-yl)acetamide]
- A53T α-synuclein remaining ([2]; 15 μM, 16 h): no significant effect on degradation; also recorded: no impact on the levels of A53T α-synuclein

- α-synuclein remaining (purified 20S proteasome [4]; 5 μM compound): 60%
- α-synuclein remaining (purified 20S proteasome [4]; 15 μM compound): 40%
Molecule: CCOC(=O)[C@]1(c2ccccc2)N=C(c2ccc(OC)cc2)N(Cc2ccccc2)[C@@H]1c1ccc(NCc2ccccc2)cc1 [TCH-165, reference compound]
- A53T α-synuclein remaining ([2]; 10 μM, 16 h): 52% and 40%
